Measurements: the RNAGym collection of RNA variant scans (doi:10.1126/science.aae0568)
This sample holds only a part of the variants without activity.

B1: tRNA (parent)
chain: GUUCCGUUGGCGUAAUGGUAACGCGUCUCCCUCCUAAGGAGAAGACUGCGGGUUCGAGUCCCGUACGGAACG

Variants of: B1
Experiment: yeast fitness relative to wild type (ratio to wild type); higher = fitter; tRNA-Arg(CCU), competitive growth, 37 C, YPD
How it was run: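 Variants of the tRNA-Arg(CCU) gene, chemically synthesised with a 3% per-site mutation rate at 69 sites, were placed at the native genomic locus in Saccharomyces cerevisiae. The pooled strains were competed in YPD at 37°C for 24 hours in six parallel replicates. Gene amplicons from the start population and from each end population were read by 100-nucleotide paired-end sequencing. Darwinian fitness relative to wild type came from changes in genotype frequencies; genotypes needed ≥ 100 starting reads, and estimates < 0.5 were set to 0.5.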

| Variant | yeast fitness |
| --- | --- |
| GUUCGGUUGGCGUCAUGGUAACCCGUCUCCCUCCUAAAGAGAAGACUGCGGGUUCGACUCCCAUACGGAGCG [C5G A14C G23C G38A G58C G63A A70G] | ≤ 0.5 |
| GUUCGGUUGGCGUAUUGGUAACGCGUCUCCCUCCUAAGGAGAAGACUGCGGGUUCAAGUCCCGUACGGAGCG [C5G A15U G56A A70G] | ≤ 0.5 |
| GUUCGGUUGGCGUUAUGGUAACGCGUCUCCCUCCUAAGGAGAAGACUGCGGGUUCGAGUCCCGUACGCAACG [C5G A14U G68C] | ≤ 0.5 |
| GUUCGGUUGGCGUGAUAGUAACGCGUCUCCCCCCUAAGGAGAAGACUGCGGGUUCCAGUGCCGUACGGAACG [C5G A14G G17A U32C G56C C60G] | 0.554 |
| GUUCGGUUGGCGUGAUGGUAUCGCGUCUCCCUCCUAAGGAGAAGACUGCGGGUUCGUGUCCCGUACGGAACG [C5G A14G A21U A57U] | ≤ 0.5 |
| GUUCGGUUGGCGUAAUGGUAGCGCGUCUCCGUCCUCAGGAGAAGACUGCGGGUUCGGGUCCUGUACGGAACG [C5G A21G C31G A36C A57G C62U] | 0.586 |
| GUUCGGUUGGCGUUAUGGUAACGCGUCUCCCUGCUAAGGAGAUGACUGCGGGUCCGAGUCCCGUACGGAACG [C5G A14U C33G A43U U54C] | ≤ 0.5 |
| GUUCGGUUGGCGUACUGGUAACGCGUCUCCCUCCUAAGGAGAAGACUGCGGGUUCGAGUCCCGUACGGAACG [C5G A15C] | 0.626 |
| GUUCGGUUGGCGUAUUGGUAACGCGUCUCCCUCCUAAGGAGAAGACUGCGGGUUCGAGUCCCGUACGGAACG [C5G A15U] | 0.747 |
| GUUCGGUUGGCGUAUUGGUAACGCGUCUCCCUCCUAAGGAGAAGAUUGCGGGUUCGAGUCCCGUACGGAGCG [C5G A15U C46U A70G] | ≤ 0.5 |
| GUUCGGUUGGCGUUAUGGUAACGCAUCUCCCUCCUAAGGAGAAGACUGCGGGUUCAAGUCCCGUACAGAACG [C5G A14U G25A G56A G67A] | ≤ 0.5 |
| GUUCGGUUGGCGUAAUGGUCACGCGUGUCCCUCCUAAGGAGAAGACUGCGGGUUCGAGUCCCGUACUGAACG [C5G A20C C27G G67U] | ≤ 0.5 |
| GUUCGGUUGGCGUAGUGGUAACGCGUGACCCACCUAAGGAGAAGGUUGCGGGUUCCAGUCUCGUACGGAACG [C5G A15G C27G U28A U32A A45G C46U G56C C61U] | 0.736 |
| GUUCGGUUGGCGUUAUGAUAUCGCGUCUCCCUCCUAAGGAGGAGACUGCGGGUUCGAGUCCCGUACGGAACG [C5G A14U G18A A21U A42G] | 0.646 |
| GUUCGGUUGGCGUAAUGGUUACGCGUCUCCCUCCUAAGGAGAAGACUGCGGGUUCGAGUCCGGUACGGAACG [C5G A20U C62G] | ≤ 0.5 |
| GUUCGGUUGGCGUUAUGGUAACGCGUCUCCCUCCUAAGGAGAAGACUGCGGGUUCGAGUCCCGUACAGGACG [C5G A14U G67A A69G] | 0.503 |
| GUUCGGUUGGCGUAAUGGUUACGCGUCUCCCUCCUAAGGAGAAGACUGCGCGUUCGAGUCGCGUUCGGACCG [C5G A20U G51C C61G A65U A70C] | 0.565 |
| GUUCGGUUGGCGUAAUGGUAGCGCGUCUCCCUCCUAAGGAGAAGACUGAGGGUCCGAGUCCCGUGCGGAACG [C5G A21G C49A U54C A65G] | ≤ 0.5 |
| GUUCGGUUGGCGUCAUGGUAACGCGUCACCAUCCUAAGGAGAAGUCUGAGGGUUCGAGUCCCGUAUGGAACG [C5G A14C U28A C31A A45U C49A C66U] | ≤ 0.5 |

| Variant | yeast fitness |
| --- | --- |
| GUUCGGUUGGCGUAGUGGUAACGCGUCUCCCUCCUAAGGAGAAGACUGCGGGUUCGAGUCUCGUACGGAACG [C5G A15G C61U] | 0.539 |
| GUUCGGUUGGCGUAAUGGUAGCGCGUCUCCCCCCUAAGGAGAAGACAGCGGGUUCGAGUCCCGUACGAAACG [C5G A21G U32C U47A G68A] | ≤ 0.5 |
| GUUCGGUUGGCGUAAUGGUUACGCGUCUCCCUCCUAAGGAGAAGACUGCGGGUUCGAGUCCCGUACGCAACG [C5G A20U G68C] | ≤ 0.5 |
| GUUCGGUUGGCGUAAUGGUAGCGCGUGUCCCUCGUAAGGAGACGAGUGCGGGUUCGAGUCCCGUACGGAUCG [C5G A21G C27G C34G A43C C46G A70U] | 0.569 |
| GUUCGGUUGGCGUUAUGGUAACGCAUCUCCCUACUAAGGAGAAGACUGCGGGUUCGAGUCUCGUACGGAACG [C5G A14U G25A C33A C61U] | ≤ 0.5 |
| GUUCGGUUGGCGUAGUGGUAACGGGUCUCCCUCCUAAGGAGAAGACUGCGGGUUCGAGUACCGUACGGAACG [C5G A15G C24G C60A] | ≤ 0.5 |
| GUUCGGUUGGCGUAAUGGUGACGCGUCUCCCUCCUAAGGAGAAGAUUGCGGGUUCGAGUCCCGUACGGAACG [C5G A20G C46U] | 0.638 |
| GUUCGGUUGGCGUCAUGGUAACGCAUCUCCCCCCUAAGGACAAGACUGCAGGUUCGAGUCGCGUACGGAACG [C5G A14C G25A U32C G41C G50A C61G] | ≤ 0.5 |
| GUUCGGUUGGCGUAAUGGUUACGCGUCUCCCUCCUAGGGAGAAGACUGCGGGUUCGAGUCCCGAACGGAACG [C5G A20U A37G U64A] | 0.577 |
| GUUCGGUUGGCGUACUGGUAUCGUGUCUCCCUCCUAAGGAGAAGACUGCGGGUUCGGGUCCCGUACUGAACG [C5G A15C A21U C24U A57G G67U] | ≤ 0.5 |
| GUUCGGUUGGCGUAUUGGUUACGCGUCUCCCUCCUAAGGCGAAGACUGCGGGUUCGAGUCCCGUACAGAACG [C5G A15U A20U A40C G67A] | 0.538 |
| GUUCGGUUGGCGUUAUGGUCACGCGUCUCCCUCCUAAGGAGAAGGCUGCGGGUUCGAGUCCCGUACGGAACG [C5G A14U A20C A45G] | ≤ 0.5 |
| GUUCGGUUGGCGUAAUGGUAGCGCGUCUCCCUCCUAAGGAGAAGUCUGCGGGUUCGAGUCCCGUACGGUACG [C5G A21G A45U A69U] | 0.634 |
| GUUCGGUUGGCGUAAUGGUACCGCGUCUCCCUCCUAAGGAGAAGACUGCGAGUUCGAAUCCCGUACGGAACG [C5G A21C G51A G58A] | ≤ 0.5 |
| GUUCGGUUGGCGUAAUGGUUACGCGUCUCCCUCCUAAGGAGAAGACUGCGGGUUCGAGUCCCGUACGGAACG [C5G A20U] | 0.621 |
| GUUCGGUUGGCGUACUGCUAACGCGUCUCCCUCCUAAGGAGAAGACUGUGGGUUCGAGUCCCGAACGGUACG [C5G A15C G18C C49U U64A A69U] | ≤ 0.5 |
| GUUCGGUUGGCGUUAUGGUAACGCGUCUCCCUCCUAUGGAGAAGCCUGCGGGUUCGAGUCCUGUACGGAACG [C5G A14U A37U A45C C62U] | ≤ 0.5 |
| GUUCGGUUGGCGUAAUGGUCACGUGUCUCCCUCCUAAGGAGAAGACUGCGGGUUCGAGUCCCGUACGGAACG [C5G A20C C24U] | ≤ 0.5 |
